Key:
DU-145 = test: Cytotoxicity against human DU145 cells after 48 hrs by SRB assay; assay type: functional, cell-based; conditions: Homo sapiens, DU-145, 48 h; for CC50: read-out: LC50 (the source's name)
Outline: (§1)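 Cells grown in RPMI 1640 with 10% FBS and penicillin/streptomycin at 37 °C and 5% CO₂, trypsinized, then seeded at 5 × 10³/well. After 18 h drug-free attachment, samples in DMSO/EtOH/PBS (0.5:0.5:99) were added for 48 h continuous exposure. Cells were fixed with cold TCA (1 h, 4 °C) and stained with SRB (10 min). Tris-solubilized stain read at 490 nm. Triplicate wells, mean ± SD; GI₅₀ derived.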

LNCaP = test: Cytotoxicity against human LNcaP cells after 48 hrs by SRB assay; assay type: functional; conditions: for CC50: read-out: LC50 (the source's name); outline: as §1
[1] = Cytotoxicity against human IGROV cells after 48 hrs by SRB assay; assay type: functional; conditions: for CC50: read-out: LC50 (the source's name); outline: as §1
[2] = Cytotoxicity against human IGROV-ET cells after 48 hrs by SRB assay; assay type: functional; conditions: for CC50: read-out: LC50 (the source's name); outline: as §1
SK-BR-3 = test: Cytotoxicity against human SKBR3 cells after 48 hrs by SRB assay; assay type: functional; conditions: SK-BR-3, 48 h; for CC50: read-out: LC50 (the source's name); outline: as §1
SK-MEL-28 = test: Cytotoxicity against human SK-MEL-28 cells after 48 hrs by SRB assay; assay type: functional, cell-based; conditions: Homo sapiens, SK-MEL-28, 48 h; for CC50: read-out: LC50 (the source's name); outline: as §1
A549 = test: Cytotoxicity against human A549 cells after 48 hrs by SRB assay; assay type: functional, cell-based; conditions: Homo sapiens, A549, 48 h; outline: as §1
K562 = test: Cytotoxicity against human K562 cells after 48 hrs by SRB assay; assay type: functional; conditions: K562, 48 h; for CC50: read-out: LC50 (the source's name); outline: as §1
PANC-1 = test: Cytotoxicity against human PANC1 cells after 48 hrs by SRB assay; assay type: functional; conditions: PANC-1, 48 h; for CC50: read-out: LC50 (the source's name); outline: as §1
HT-29 = test: Cytotoxicity against human HT29 cells after 48 hrs by SRB assay; assay type: functional, cell-based; conditions: Homo sapiens, HT-29, 48 h; for CC50: read-out: LC50 (the source's name); outline: as §1
LoVo [3] = test: Cytotoxicity against human LoVo cells after 48 hrs by SRB assay; assay type: functional; conditions: for CC50: read-out: LC50 (the source's name)
LoVo [4] = test: Cytotoxicity against human doxorubicin resistant LoVo cells after 48 hrs by SRB assay; assay type: functional; conditions: for CC50: read-out: LC50 (the source's name); outline: as §1
HeLa = test: Cytotoxicity against human HeLa cells after 48 hrs by SRB assay; assay type: functional; conditions: for CC50: read-out: LC50 (the source's name); outline: as §1
[5] = Cytotoxicity against human HeLa-APL cells after 48 hrs by SRB assay; assay type: functional; outline: as §1

Structure (SMILES) | GI50 (DU-145; read-out: GI50) | CC50 (DU-145) | CC50 (LNCaP) | CC50 [1] | CC50 [2] | GI50 (SK-BR-3; read-out: GI50) | CC50 (SK-BR-3) | GI50 (SK-MEL-28; read-out: GI50) | CC50 (SK-MEL-28) | LC50 (A549) | CC50 (K562) | CC50 (PANC-1) | CC50 (HT-29) | GI50 (LoVo [3]) | TGI (LoVo [3]) | CC50 (LoVo [3]) | CC50 (LoVo [4]) | CC50 (HeLa) | GI50 [5] | LC50 (concentration giving 50% net cell kill) [5] | other results
CC[C@@H](C)[C@@H](NC(=O)[C@H](CCCN)NC(=O)[C@H]1CCCN1C(=O)[C@H](NC(=O)[C@@H](NC(=O)[C@@H](NC(=O)[C@H](NC(=O)CCCC(C)C)C(C)C)[C@@H](C)O)C(C)C)C(C)C)C(=O)N[C@H]1C(=O)N[C@H]([C@H](C)CC)C(=O)N[C@H](C(C)C)C(=O)N[C@@H](Cc2ccccc2)C(=O)NC(C)(C)C(=O)N[C@@H](C(C)C)C(=O)O[C@H]1C | 1.64 µM | 1.17 µM | 1.39 µM | 0.368 µM | 0.423 µM | 2.13 µM | 0.777 µM | 2.18 µM | 1.74 µM | 1.43 µM | 1.93 µM | 1.77 µM | 0.743 µM | 2.32 µM | 2.31 µM | 2.07 µM | 0.456 µM | 1.09 µM | 2.79 µM | 1.43 µM | TGI (DU-145): 1.39 µM; GI50 [1]: 0.79 µM; GI50 ([1]; read-out: GI50): 1.79 µM; GI50 [2]: 0.668 µM; GI50 ([2]; read-out: GI50): 1.08 µM; TGI (SK-BR-3): 1.98 µM; TGI (SK-MEL-28): 3.08 µM; GI50 (HT-29): 2.35 µM; TGI (HT-29): 2.12 µM; GI50 (LoVo [4]): 1.59 µM; TGI (LoVo [4]): 1.5 µM; TGI [5]: 2.8 µM
C/C=C1\NC(=O)[C@H](Cc2ccccc2)NC(=O)[C@@H](C(C)C)NC(=O)[C@@H]([C@H](C)CC)NC(=O)[C@H](NC(=O)[C@H](NC(=O)[C@H](CCCN)NC(=O)[C@H]2CCCN2C(=O)[C@H](NC(=O)[C@@H](NC(=O)[C@@H](NC(=O)[C@H](NC(=O)CCCCCCCCCCCCCCC)C(C)C)[C@@H](C)O)C(C)C)C(C)C)[C@H](C)CC)[C@H](C)OC(=O)[C@H](C(C)C)NC1=O | 0.145 µM | 0.111 µM | 0.107 µM | 0.0622 µM | 0.0791 µM | 0.0439 µM | 0.036 µM | 0.138 µM | 0.11 µM | 0.117 µM | 0.703 µM | 1.3 µM | 0.0727 µM | 0.3 µM | 0.293 µM | 0.286 µM | 0.258 µM | 0.151 µM | 0.326 µM | 0.513 µM | GI50 (DU-145): 0.126 µM; GI50 (LNCaP): 0.129 µM; TGI (LNCaP): 0.118 µM; GI50 [1]: 0.0926 µM; GI50 ([1]; read-out: GI50): 0.191 µM; GI50 [2]: 0.14 µM; GI50 ([2]; read-out: GI50): 0.345 µM; GI50 (SK-BR-3): 0.0398 µM; GI50 (SK-MEL-28): 0.123 µM; GI50 (A549): 0.126 µM; GI50 (A549; read-out: GI50): 1.37 µM; GI50 (K562): 0.124 µM; TGI (K562): 0.314 µM; GI50 (PANC-1): 0.203 µM; TGI (PANC-1): 1.37 µM; GI50 (LoVo [4]): 0.264 µM; TGI (LoVo [4]): 0.262 µM; TGI [5]: 0.479 µM
C/C=C1\NC(=O)[C@H](Cc2ccccc2)NC(=O)[C@@H](C(C)C)NC(=O)[C@@H]([C@H](C)CC)NC(=O)[C@H](NC(=O)[C@H](NC(=O)[C@H](CCCN)NC(=O)[C@H]2CCCN2C(=O)[C@H](NC(=O)[C@H](CCC(=O)O)NC(=O)[C@@H](NC(=O)[C@H](NC(=O)CCCC(C)C)C(C)C)[C@@H](C)O)C(C)C)[C@H](C)CC)[C@H](C)OC(=O)[C@H](C(C)C)NC1=O | – | 1.66 µM | 1.37 µM | 0.842 µM | 0.632 µM | – | 1.04 µM | – | 1.82 µM | 1.79 µM | 1.89 µM | 2.27 µM | 2.33 µM | – | – | 3.86 µM | 3.67 µM | 1.35 µM | – | 1.42 µM | –
C/C=C1\NC(=O)[C@H](Cc2ccccc2)NC(=O)[C@@H](C(C)C)NC(=O)[C@@H]([C@H](C)CC)NC(=O)[C@H](NC(=O)[C@H](NC(=O)[C@H](CCCN)NC(=O)[C@H]2CCCN2C(=O)[C@H](NC(=O)[C@H](CCC2CCCCC2)NC(=O)[C@@H](NC(=O)[C@@H](CC2CCCCC2)NC(=O)CCCC(C)C)[C@@H](C)O)C(C)C)[C@H](C)CC)[C@H](C)OC(=O)[C@H](C(C)C)NC1=O | 3.3 µM | 1.35 µM | 1.38 µM | 7.3 µM | 0.968 µM | 2.06 µM | 0.703 µM | 3.18 µM | 1.49 µM | 1.67 µM | 1.79 µM | 1.64 µM | 2.49 µM | 2.81 µM | 3.01 µM | 3.22 µM | 9.67 µM | 1.77 µM | 4.34 µM | 1.66 µM | TGI (DU-145): 2.55 µM; TGI (SK-BR-3): 1.69 µM; TGI (SK-MEL-28): 3.09 µM; TGI (A549): 3.24 µM; GI50 (A549; read-out: GI50): 3.6 µM; GI50 (K562): 1.79 µM; TGI (K562): 1.79 µM; GI50 (HT-29): 2.9 µM; TGI (HT-29): 2.7 µM; GI50 (LoVo [4]): 1.21 µM; TGI (LoVo [4]): 1.53 µM; GI50 (HeLa): 2.95 µM; TGI (HeLa): 3.51 µM; TGI [5]: 3.5 µM
C/C=C1\NC(=O)[C@H](Cc2ccccc2)NC(=O)[C@@H](C(C)C)NC(=O)[C@@H]([C@H](C)CC)NC(=O)[C@H](NC(=O)[C@H](NC(=O)[C@H](CCCN)NC(=O)[C@H]2CCCN2C(=O)[C@H](NC(=O)[C@@H](NC(=O)[C@@H](NC(=O)[C@H](NC(=O)CCCC(C)C)C(C)C)C(C)C)C(C)C)C(C)C)[C@H](C)CC)[C@H](C)OC(=O)[C@H](C(C)C)NC1=O | 0.175 µM | 0.127 µM | 0.733 µM | 0.0559 µM | 0.0648 µM | 0.166 µM | 0.0758 µM | 0.209 µM | 0.151 µM | 0.64 µM | 1.1 µM | 1.42 µM | 0.322 µM | 0.276 µM | 0.27 µM | 0.264 µM | 0.028 µM | 0.116 µM | 0.324 µM | 0.73 µM | GI50 (DU-145): 0.149 µM; GI50 (LNCaP): 0.334 µM; TGI (LNCaP): 0.53 µM; GI50 [1]: 0.118 µM; GI50 ([1]; read-out: GI50): 0.183 µM; GI50 [2]: 0.248 µM; GI50 ([2]; read-out: GI50): 0.257 µM; TGI (SK-BR-3): 0.153 µM; TGI (SK-MEL-28): 0.178 µM; GI50 (A549): 0.445 µM; GI50 (A549; read-out: GI50): 0.258 µM; GI50 (K562): 0.718 µM; TGI (K562): 0.899 µM; GI50 (PANC-1): 1.12 µM; TGI (PANC-1): 1.26 µM; GI50 (HT-29): 0.3 µM; TGI (HT-29): 0.311 µM; GI50 (HeLa): 0.134 µM; TGI (HeLa): 0.124 µM; TGI [5]: 0.467 µM
C/C=C1\NC(=O)[C@H](Cc2ccccc2)NC(=O)[C@@H](C(C)C)NC(=O)[C@@H](C(C)C)NC(=O)[C@H](NC(=O)[C@H](NC(=O)[C@H](CCCN)NC(=O)[C@H]2CCCN2C(=O)[C@H](NC(=O)[C@@H](NC(=O)[C@@H](NC(=O)[C@H](NC(=O)CCCC(C)C)C(C)C)[C@@H](C)O)C(C)C)C(C)C)C(C)C)[C@H](C)OC(=O)[C@H](C(C)C)NC1=O | 1.36 µM | 1.02 µM | 1.16 µM | 0.762 µM | 0.719 µM | 2.12 µM | 1.45 µM | 1.64 µM | 1.66 µM | 2 µM | 2.5 µM | 2.19 µM | 3.16 µM | 2.46 µM | 2.46 µM | 2.48 µM | 1.94 µM | 1.12 µM | 2.73 µM | 1.69 µM | TGI (DU-145): 1.18 µM; GI50 (LNCaP): 2.34 µM; TGI (LNCaP): 1.96 µM; TGI (SK-BR-3): 2.31 µM; TGI (SK-MEL-28): 1.65 µM; TGI (A549): 3.79 µM; GI50 (A549; read-out: GI50): 2.4 µM; GI50 (PANC-1): 4.71 µM; TGI (PANC-1): 3.91 µM; GI50 (HT-29): 2.5 µM; TGI (HT-29): 2.81 µM; GI50 (LoVo [4]): 1.43 µM; TGI (LoVo [4]): 1.67 µM; GI50 (HeLa): 1.4 µM; TGI (HeLa): 1.26 µM; TGI [5]: 2.79 µM
